Assay results reported in ChEMBL document CHEMBL1151964, “Divergent modes of enzyme inhibition in a homologous structure-activity series” (J Med Chem, 2009).
Activity calls are given as the source filed them. The calls are words filed in the database; no cut-off is given here.

Assays:
Cruzipain [1] = molecular target: T1, Cruzipain (Trypanosoma cruzi, UniProt P25779); experiment: Inhibition of Trypanosoma cruzi cruzain preincubated for 5 mins before substrate addition
Summary of the method: (§1)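 Cruzain IC50s were measured from dose-response curves with Triton X-100 in the assay buffer at either 0.01% or 0.001%. At 0.001% Triton, some runs included pre-incubation with BSA.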

Cruzipain [2] = molecular target: T1, Cruzipain; experiment: Inhibition of Trypanosoma cruzi cruzain preincubated for 5 mins before substrate addition in presence of 0.01% Triton X-100; summary of the method: as §1
Cruzipain [3] = molecular target: T1, Cruzipain; experiment: Inhibition of Trypanosoma cruzi cruzain preincubated for 5 mins before substrate addition in presence of 0.001% Triton X-100; summary of the method: as §1
[4] = molecular target: Cruzipain (Trypanosoma cruzi) (UniProt P25779); experiment: Inhibition of Trypanosoma cruzi cruzain assessed as colloidal aggregates particles formation after 5 mins by flow cytometry
Chain of Cruzipain (Trypanosoma cruzi) (P25779 123-467 limits assumed): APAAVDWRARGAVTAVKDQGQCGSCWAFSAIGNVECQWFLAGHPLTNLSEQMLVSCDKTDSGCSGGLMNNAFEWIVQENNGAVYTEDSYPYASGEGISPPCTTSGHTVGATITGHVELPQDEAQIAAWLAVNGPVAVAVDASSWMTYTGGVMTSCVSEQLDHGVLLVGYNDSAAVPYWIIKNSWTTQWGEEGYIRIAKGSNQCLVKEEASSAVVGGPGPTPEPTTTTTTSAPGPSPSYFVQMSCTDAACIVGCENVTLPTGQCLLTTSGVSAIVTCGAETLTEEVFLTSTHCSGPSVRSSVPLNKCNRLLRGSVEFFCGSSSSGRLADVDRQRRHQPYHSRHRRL
Summary of the method: (§2)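 Particle (aggregate) formation was assessed by flow cytometry, with some samples checked by dynamic light scattering. The value is the lowest concentration tested at which particles were seen.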

[5] = molecular target: Cruzipain (Trypanosoma cruzi) (UniProt P25779); experiment: Inhibition of Trypanosoma cruzi cruzain at 200 uM preincubated for 5 mins before substrate addition
Cruzipain [6] = molecular target: T1, Cruzipain; experiment: Competitive inhibition of Trypanosoma cruzi cruzain by Lineweaver-Burke plot analysis
[7] = Inhibition of Beta-lactamase AmpC preincubated for 5 mins before substrate addition in presence of 0.01% Triton X-100
Summary of the method: (§3)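 AmpC β-lactamase inhibition measured without detergent and with 0.01% Triton X-100, at the compound concentrations listed per compound. A compound was classed as an aggregator if its inhibition was detergent-sensitive.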

[8] = molecular target: Cruzipain (Trypanosoma cruzi) (UniProt P25779); experiment: Inhibition of Trypanosoma cruzi cruzain assessed as colloidal aggregates particles formation after 5 mins by flow cytometry in presence of 0.001% Triton X-100; summary of the method: as §2
[9] = Inhibition of Beta-lactamase AmpC at 100 uM preincubated for 5 mins before substrate addition; summary of the method: as §3
[10] = molecular target: Cruzipain (Trypanosoma cruzi) (UniProt P25779); conditions: 25 uM
Cruzipain [11] = molecular target: T1, Cruzipain; experiment: Inhibition of Trypanosoma cruzi cruzain preincubated for 5 mins before substrate addition in presence of 0.001% Triton X-100 with 1 mg/ml bovine serum albumin
[12] = Inhibition of Beta-lactamase AmpC at 50 uM preincubated for 5 mins before substrate addition
Summary of the method: (§4)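 β-Lactamase AmpC inhibition was tested at the concentration stated, both without and with 0.01% Triton X-100. A compound was called an aggregator when its inhibition was detergent-sensitive.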

[13] = molecular target: Cruzipain (Trypanosoma cruzi) (UniProt P25779); conditions: 5 uM
[14] = molecular target: Cruzipain (Trypanosoma cruzi) (UniProt P25779); conditions: 50 uM
[15] = Inhibition of Beta-lactamase AmpC at 13 uM preincubated for 5 mins before substrate addition; summary of the method: as §4
[16] = molecular target: Cruzipain (Trypanosoma cruzi) (UniProt P25779); experiment: Inhibition of Trypanosoma cruzi cruzain assessed as colloidal aggregates particles formation at 3.1 uM after 5 mins by dynamic light scattering assay

T1 sequence (P25779 whole entry): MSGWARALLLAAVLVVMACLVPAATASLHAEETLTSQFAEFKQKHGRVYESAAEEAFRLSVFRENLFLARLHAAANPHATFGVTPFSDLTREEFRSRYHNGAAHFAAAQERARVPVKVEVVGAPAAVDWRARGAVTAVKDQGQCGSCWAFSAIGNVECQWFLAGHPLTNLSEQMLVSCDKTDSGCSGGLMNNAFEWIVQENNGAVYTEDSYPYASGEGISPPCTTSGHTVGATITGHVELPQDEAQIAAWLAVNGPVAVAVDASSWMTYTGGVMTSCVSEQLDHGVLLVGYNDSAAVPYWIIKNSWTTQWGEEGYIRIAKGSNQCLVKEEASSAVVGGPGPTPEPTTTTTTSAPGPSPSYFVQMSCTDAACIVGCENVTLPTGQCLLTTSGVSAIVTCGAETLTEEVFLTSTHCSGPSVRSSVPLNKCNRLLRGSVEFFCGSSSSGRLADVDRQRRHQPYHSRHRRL

## Nc1ccccc1-c1nnc(C(=O)NCc2cccc3nsnc23)o1
Cruzipain [1]
  IC50: 6 µM

## Nc1ccccc1-c1nnc(C(=O)Nc2nnc(-c3ccc(Cl)cc3)s2)o1
Cruzipain [1]
  IC50: 4 µM
Cruzipain [2]
  IC50: 4 µM

## Cc1ccc(-c2cc(NC(=O)c3nnc(-c4ccccc4N)o3)[nH]n2)cc1
Cruzipain [1]
  IC50: 0.5 µM
Cruzipain [3]
  IC50: 0.5 µM

## Nc1ccccc1-c1nnc(C(=O)NCc2nc3ccccc3[nH]2)o1
Cruzipain [1]
  IC50: 17 µM

## Cn1ccc(NC(=O)c2nnc(-c3ccccc3N)o2)n1
Cruzipain [1]
  IC50: > 100 µM
Cruzipain [2]
  IC50: > 100 µM
Cruzipain [3]
  IC50: > 100 µM
[4]
  Activity: 200 µM

## Cc1cccc(C(=O)OCC(=O)Nc2cc(Cl)ccc2Cl)c1
[5]
  inhibition: 5%
Cruzipain [2]
  IC50: > 200 µM

## Nc1ccccc1-c1nnc(C(=O)NCc2ccc(C(F)(F)F)c(F)c2)o1
Cruzipain [1]
  IC50: 10 µM

## Nc1ccccc1-c1nnc(C(=O)NC2CCc3ccccc32)o1 (stereo not drawn)
Cruzipain [1]
  IC50: 17 µM

## Nc1ncccc1C(=O)OCC(=O)Nc1cc(Cl)ccc1Cl
Cruzipain [1]
  IC50: 77 µM
[5]
  inhibition: 79%
Cruzipain [6]
  Ki: 32 µM
[7]
  inhibition: inactive
Cruzipain [3]
  IC50: 27 µM
[8]
  Activity: 250 nM
[9]
  inhibition: Active
[10]
  inhibition: Active
Cruzipain [11]
  IC50: 116 µM

## Nc1ccccc1-c1nnc(C(=O)Nc2cccc(N3CCCC3)c2)o1
Cruzipain [1]
  IC50: 7 µM
Cruzipain [3]
  IC50: 7 µM
[12]
  inhibition: Active
[4]
  Activity: 50 µM
Cruzipain [11]
  IC50: 99 µM

## Nc1ccccc1-c1nnc(C(=O)Nc2cc(-c3cccs3)[nH]n2)o1
[13]
  inhibition: Active
[14]
  inhibition: Active

## Nc1ccccc1-c1nnc(C(=O)NCc2cccc(N3CCOCC3)c2)o1
Cruzipain [1]
  IC50: 33 µM

## Nc1ccccc1-c1nnc(C(=O)N[C@H]2CCCCNC2=O)o1
Cruzipain [1]
  IC50: > 100 µM

## CCN1CCC[C@H]1CNC(=O)c1nnc(-c2ccccc2N)o1
Cruzipain [1]
  IC50: > 100 µM
Cruzipain [2]
  IC50: > 100 µM
Cruzipain [3]
  IC50: > 100 µM
[4]
  Activity: > 200 µM
[8]
  Activity: inactive

## Nc1ccccc1C(=O)NCC(=O)NC1CCCCC1
[5]
  inhibition: 15%

## Nc1ccccc1-c1nnc(C(=O)NCc2ccccc2OC2CCOCC2)o1
Cruzipain [1]
  IC50: 42 µM

## Cc1nn(-c2ccccc2)nc1CNC(=O)c1nnc(-c2ccccc2N)o1
Cruzipain [1]
  IC50: 7 µM

## Nc1ncccc1C(=O)OCC(=O)Nc1ccccc1OC(F)F
[5]
  inhibition: 58%
Cruzipain [2]
  IC50: 126 µM

## COc1ccc(OC)c(CNC(=O)c2nnc(-c3ccccc3N)o2)c1
Cruzipain [1]
  IC50: 8 µM
Cruzipain [3]
  IC50: 8 µM
Cruzipain [11]
  IC50: 45 µM

## Nc1ccccc1-c1nnc(C(=O)Nc2ccc(N3CCOCC3)cc2)o1
Cruzipain [1]
  IC50: 62 µM
Cruzipain [2]
  IC50: 62 µM

## Nc1ccccc1-c1nnc(C(=O)NC2CCNCC2)o1
Cruzipain [1]
  IC50: > 100 µM

## Nc1ccccc1-c1nnc(C(=O)NCc2csc(-c3cccs3)n2)o1
Cruzipain [1]
  IC50: 2 µM
Cruzipain [2]
  IC50: 2 µM

## CC(C)(C)c1cc(NC(=O)c2nnc(-c3ccccc3N)o2)n[nH]1
[4]
  Activity: 3.1 µM
[15]
  inhibition: Active

## Nc1ccccc1-c1nnc(C(=O)NCCN2CCOCC2)o1
Cruzipain [1]
  IC50: > 100 µM
Cruzipain [2]
  IC50: > 100 µM
Cruzipain [3]
  IC50: > 100 µM

## Nc1ccccc1-c1nnc(C(=O)NCCCN2CCCC2=O)o1
Cruzipain [1]
  IC50: > 100 µM
Cruzipain [2]
  IC50: > 100 µM
Cruzipain [3]
  IC50: > 100 µM
[4]
  Activity: > 200 µM
[8]
  Activity: inactive

## Nc1ncccc1C(=O)OCC(=O)NC1CCCCCC1
Cruzipain [1]
  IC50: 87 µM
[5]
  inhibition: 68%
[8]
  Activity: 250 nM

## COc1ccc(-c2cc(NC(=O)c3nnc(-c4ccccc4N)o3)n[nH]2)cc1
Cruzipain [1]
  IC50: 0.2 µM
Cruzipain [3]
  IC50: 0.2 µM
[4]
  Activity: 3.1 µM
[16]
  Activity: Active
[15]
  inhibition: Active

## Nc1ccccc1-c1nnc(C(=O)NCc2c(Cl)cccc2Cl)o1
Cruzipain [3]
  IC50: 8 µM

## Nc1ccccc1-c1nnc(C(=O)NC2Cc3ccccc3C2)o1
Cruzipain [1]
  IC50: 11 µM
Cruzipain [2]
  IC50: 11 µM

## Nc1ncccc1C(=O)OCC(=O)Nc1ccc2c(c1)OCCO2
[5]
  inhibition: 51%
Cruzipain [2]
  IC50: 182 µM

## Nc1ccccc1C(=O)OCC(=O)Nc1cc(Cl)ccc1Cl
Cruzipain [1]
  IC50: 58 µM

## Cc1cc2cc(NC(=O)c3nnc(-c4ccccc4N)o3)ccc2[nH]1
Cruzipain [1]
  IC50: 6 µM
Cruzipain [2]
  IC50: > 100 µM
Cruzipain [3]
  IC50: 6 µM

## NC(=O)c1ccsc1NC(=O)COC(=O)c1cc(Br)ccc1N
[5]
  inhibition: 61%
Cruzipain [2]
  IC50: 90 µM

## Nc1ncccc1C(=O)NCC(=O)NC1CCCCC1
[5]
  inhibition: 16%

## Nc1ccccc1-c1nnc(C(=O)NCCN2CCNC2=O)o1
Cruzipain [1]
  IC50: > 100 µM

## Cn1nccc1NC(=O)c1nnc(-c2ccccc2N)o1
Cruzipain [1]
  IC50: > 100 µM
Cruzipain [2]
  IC50: > 100 µM

## Nc1ccccc1-c1nnc(C(=O)NCc2ccc(Cn3cccn3)cc2)o1
Cruzipain [1]
  IC50: 8 µM

## Nc1ccccc1-c1nnc(C(=O)NCc2cccc(-n3cccn3)c2)o1
Cruzipain [1]
  IC50: 17 µM

## Nc1ccccc1-c1nnc(C(=O)Nc2cc(-c3cccs3)n[nH]2)o1
Cruzipain [1]
  IC50: 1 µM
Cruzipain [3]
  IC50: 1 µM
Cruzipain [11]
  IC50: 102 µM

## CCC(NC(=O)COC(=O)c1cccnc1N)c1ccc(Br)cc1 (stereo not drawn)
Cruzipain [1]
  IC50: 84 µM
[5]
  inhibition: 65%
[8]
  Activity: 250 nM

## Nc1ccccc1-c1nnc(C(=O)Nc2ccc3[nH]ncc3c2)o1
Cruzipain [1]
  IC50: 41 µM

## CCN(CC)c1ccc(NC(=O)c2nnc(-c3ccccc3N)o2)cc1
Cruzipain [1]
  IC50: 36 µM

## CC1C2CCC(C)(C2)C1NC(=O)c1nnc(-c2ccccc2N)o1 (stereo not drawn)
Cruzipain [1]
  IC50: 36 µM

## Cc1ccc(CNC(=O)c2nnc(-c3ccccc3N)o2)o1
Cruzipain [1]
  IC50: 14 µM

## Nc1ccccc1-c1nnc(C(=O)NCc2ccnc(N3CCOCC3)c2)o1
Cruzipain [1]
  IC50: 83 µM
Cruzipain [2]
  IC50: 83 µM

## Cc1cc(NC(=O)c2nnc(-c3ccccc3N)o2)n[nH]1
[12]
  inhibition: inactive
[4]
  Activity: 50 µM

## Nc1ccccc1-c1nnc(C(=O)NCCCn2ccnc2)o1
Cruzipain [1]
  IC50: > 100 µM

## Nc1ccccc1-c1nnc(C(=O)NCc2c(N)cccc2F)o1
Cruzipain [1]
  IC50: 52 µM

## CC(C)(C)c1cc(NC(=O)c2nnc(-c3ccccc3N)o2)[nH]n1
Cruzipain [1]
  IC50: 2 µM
Cruzipain [3]
  IC50: 2 µM

## COc1cc(CNC(=O)c2nnc(-c3ccccc3N)o2)cc(OC)c1OC
Cruzipain [1]
  IC50: > 100 µM

## Nc1ccccc1-c1nnc(C(=O)NCc2ccc3c(c2)OCO3)o1
Cruzipain [1]
  IC50: 6 µM

## CC(NC(=O)c1nnc(-c2ccccc2N)o1)C12CC3CC(CC(C3)C1)C2 (stereo not drawn)
Cruzipain [1]
  IC50: 18 µM
Cruzipain [2]
  IC50: 18 µM

## Nc1ccccc1-c1nnc(C(=O)Nc2nc(-c3ccc(Cl)cc3)cs2)o1
Cruzipain [1]
  IC50: 3 µM

## Nc1ccccc1-c1nnc(C(=O)Nc2ccc3oc4c(c3c2)CCCC4)o1
Cruzipain [1]
  IC50: 2 µM
Cruzipain [3]
  IC50: 2 µM
[12]
  inhibition: Active
[4]
  Activity: > 100 µM

## Cc1cc(NC(=O)c2nnc(-c3ccccc3N)o2)[nH]n1
Cruzipain [1]
  IC50: 11 µM
Cruzipain [3]
  IC50: 11 µM

## O=C(COC(=O)c1ccccn1)Nc1cc(Cl)ccc1Cl
[5]
  inhibition: 16%
Cruzipain [2]
  IC50: > 200 µM

## Nc1ccccc1-c1nnc(C(=O)N[C@@H]2c3ccccc3C[C@@H]2O)o1
Cruzipain [1]
  IC50: 32 µM

## Nc1ccccc1-c1nnc(C(=O)NCc2ccnc(N3CCSCC3)c2)o1
Cruzipain [1]
  IC50: 23 µM

## Nc1ccccc1-c1nnc(C(=O)Nc2cc(-c3ccccc3)[nH]n2)o1
Cruzipain [1]
  IC50: 0.8 µM
Cruzipain [3]
  IC50: 0.8 µM

## Nc1ccccc1-c1nnc(C(=O)NCc2ccc(Oc3ccccc3)cc2)o1
Cruzipain [1]
  IC50: 6 µM
Cruzipain [2]
  IC50: 6 µM

## Nc1ccccc1-c1nnc(C(=O)NCc2ccccc2N2CCOCC2)o1
Cruzipain [1]
  IC50: 38 µM
